The results in this text go back to ChEMBL document CHEMBL3045646, “Synthesis and antityrosinase activities of alkyl 3,4-dihydroxybenzoates” (J Agric Food Chem, 2011).

Calls of active or inactive are those of the source. The calls are words filed in the database; no cut-off is given here.

Assay [1] has as its target T1, Tyrosinase (Agaricus bisporus) (UniProt O42713).
T1 sequence (whole entry): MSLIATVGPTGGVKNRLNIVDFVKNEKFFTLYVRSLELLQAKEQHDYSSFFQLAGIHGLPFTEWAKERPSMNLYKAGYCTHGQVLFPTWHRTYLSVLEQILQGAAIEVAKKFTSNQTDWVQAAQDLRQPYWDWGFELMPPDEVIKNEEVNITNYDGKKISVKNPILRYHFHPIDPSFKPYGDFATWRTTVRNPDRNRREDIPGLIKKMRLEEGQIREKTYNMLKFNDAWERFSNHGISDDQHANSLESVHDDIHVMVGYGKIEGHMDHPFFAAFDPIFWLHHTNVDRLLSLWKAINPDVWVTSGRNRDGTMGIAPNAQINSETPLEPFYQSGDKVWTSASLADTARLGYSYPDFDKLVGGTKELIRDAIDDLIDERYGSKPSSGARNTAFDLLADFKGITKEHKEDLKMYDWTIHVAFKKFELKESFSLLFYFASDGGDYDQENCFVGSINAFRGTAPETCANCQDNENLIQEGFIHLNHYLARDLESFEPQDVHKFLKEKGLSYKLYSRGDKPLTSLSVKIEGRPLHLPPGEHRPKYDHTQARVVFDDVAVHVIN
Description: Reversible inhibition of Agaricus bisporus (mushroom) tyrosinase assessed as remaining enzyme activity using L-DOPA as substrate by spectrophotometric analysis. In outline: (§1)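 Reversibility tested with L-DOPA as substrate in pH 6.8 phosphate buffer at 30 °C, with A475 read-out. Remaining activity was plotted against enzyme concentration at several inhibitor levels, with inhibitor series of 0–200, 0–100 or 0–80 μM. Lines through the origin were taken as reversible, and parallel lines not through the origin as irreversible.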

The subject of assay [2] is Plutella xylostella. As to the kind of experiment: Insecticidal activity against second-instar larval stage of Plutella xylostella (diamondback moth) assessed as inhibition of insect development and molting at 40 mg/ml after 3 days (reference value: 0.95 cm). It is filed as functional. In outline: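 Compound dissolved in acetone, diluted (2.5–40 mg/mL) and spread over feed surface. Larvae kept at 27 ± 2 °C, 70% humidity, 14:10 h light:dark photoperiod. Larval body length recorded after 3 days.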

Assay [3] deals with T2, Tyrosinase (Agaricus bisporus, UniProt O42713).
T2 sequence (O42713 whole entry): T1 sequence (whole entry)
As to the kind of experiment: Inhibition of Agaricus bisporus (mushroom) tyrosinase using L-DOPA as substrate by secondary plot analysis. In outline:
(§2)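 L-DOPA oxidation by mushroom tyrosinase at 30 °C, pH 6.8, with inhibitor at 0, 50, 100, 150 and 200 μM, read at 475 nm. Inhibition type came from Lineweaver–Burk plots (1/v vs 1/[S]). K_IS came from a secondary plot of 1/V_m (or apparent K_m/V_m) against inhibitor concentration.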

The test system of assay [4] is Plutella xylostella. As to the kind of experiment: Downregulation of tyrosinase inactive precursor, PxPPO gene expression in newly molted second-instar larval stage of Plutella xylostella (diamondback moth) at 2.5 to 40 mg/ml after 72 hr by real-time quantitative PCR analysis. Type of assay: functional, organism-based. In outline:
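Compound in acetone, diluted to 2.5, 5, 20 and 40 mg/mL and spread on feed surface in wells. Larvae reared at 27 ± 2 °C, 70% humidity, 14:10 h light:dark. Whole-body PxPPO2 transcripts measured 72 h after treatment by real-time qPCR (95 °C 10 s; 45 cycles of 95 °C 5 s / 60 °C 20 s), with melting-curve check, normalized to GAPDH.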

Assay [5] concerns the target T2, Tyrosinase. Description: Inhibition of Agaricus bisporus (mushroom) tyrosinase-catalyzed oxidation of L-DOPA substrate by spectrophotometric analysis. In outline: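 Diphenolase activity of mushroom tyrosinase (6.67 μg/mL final) with 0.5 mM L-DOPA in 50 mM sodium phosphate pH 6.8, 30 °C. Inhibitors added from DMSO, 3.3% DMSO final; DMSO-only controls. Rate from slope of linear A475 progress curve. IC50 = concentration giving 50% activity loss.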

Assay [6] has as its target T1, Tyrosinase (Agaricus bisporus). Description: Uncompetitive inhibition of Agaricus bisporus (mushroom) tyrosinase assessed as […] in Km and Vm without change in Km/Vm using L-DOPA as substrate at 50 uM by Line-weaver burk plot analysis. In outline: as §2
For assay [7] the target is unchanged. As to the kind of experiment: Uncompetitive inhibition of Agaricus bisporus (mushroom) tyrosinase assessed as […] in Km and Vm without change in Km/Vm using L-DOPA as substrate by Line-weaver burk plot analysis. In outline: as §2
The target is the same in assay [8]. Description: Reversible inhibition of Agaricus bisporus (mushroom) tyrosinase assessed as remaining enzyme activity at <50 uM using L-DOPA as substrate by spectrophotometric analysis. In outline:
as §1

For assay [9] the target is unchanged. As to the kind of experiment: Irreversible inhibition of Agaricus bisporus (mushroom) tyrosinase assessed as remaining enzyme activity at >75 uM using L-DOPA as substrate by spectrophotometric analysis. In outline:
as §1

The target is the same in assay [10]. As to the kind of experiment: Irreversible inhibition of Agaricus bisporus (mushroom) tyrosinase assessed as remaining enzyme activity using L-DOPA as substrate by spectrophotometric analysis. In outline:
as §1

For orientation: Ki means the equilibrium dissociation constant of an inhibitor or competing ligand from its target. Low values mean a stronger hold on the target, high ones a looser hold on the target. As usually defined, the IC50 is the concentration that inhibits the measured activity by half. Consider `CCCCCCOC(=O)c1ccc(O)c(O)c1` [HEXYL 3,4-DIHYDROXYBENZOATE], for which the inhibition result (in assay [1]; in the assay with Plutella xylostella [4]; in [6]) was “Active” throughout. Besides, the Activity in the assay with Plutella xylostella [2] turned out to be 0.3 cm. At Tyrosinase [3], this compound gave a Ki of 389 µM. Also, the IC50 against Tyrosinase [5] was 910 µM.
Take `CCCCCCCOC(=O)c1ccc(O)c(O)c1` [HEPTYL 3,4-DIHYDROXYBENZOATE]: the inhibition result in [1] and in [7] was “Active” each time. The Ki at Tyrosinase [3] stood at 135 µM. In addition, the IC50 at Tyrosinase [5] amounted to 316 µM.
Turning to `CCCCCCCCOC(=O)c1ccc(O)c(O)c1` [OCTYL 3,4-DIHYDROXYBENZOATE], the inhibition entry in [8], in assay [6] and in assay [9] was “Active” throughout. This compound also gave an IC50 on Tyrosinase [5] of 129 µM.
Consider `CCCCCCCCCOC(=O)c1ccc(O)c(O)c1` [NONYL 3,4-DIHYDROXYBENZOATE], for which, in [10], the inhibition entry is “Active”. The compound also gave an IC50 on Tyrosinase [5] of 81 µM.
